For series [1], the target named is human P-gp wild-type (Homo sapiens, UniProt P08183). In kind it is cell-based.
The target of series [2] is human P-gp Y950F (Homo sapiens, UniProt P08183, Y950F). The experiment in a line: Inhibition of rh123 efflux, Y950F mutant. In kind it is cell-based.
Series [3] addresses human P-gp Y953F (Homo sapiens, UniProt P08183, Y953F). The experiment in a line: Inhibition of rh123 efflux, Y953F mutant. In kind it is cell-based.
Series [4] deals with T1, human P-gp Q132R (Homo sapiens, UniProt P08183, Q132R). The series is described as follows: Inhibition of rh123 efflux, Q132R mutant. In kind it is cell-based. Particulars: for fold difference in IC50 values for wild-type protein and the Q132R mutant: Q132R mutant vs wild-type.
T1 sequence (P08183 whole entry Q132R): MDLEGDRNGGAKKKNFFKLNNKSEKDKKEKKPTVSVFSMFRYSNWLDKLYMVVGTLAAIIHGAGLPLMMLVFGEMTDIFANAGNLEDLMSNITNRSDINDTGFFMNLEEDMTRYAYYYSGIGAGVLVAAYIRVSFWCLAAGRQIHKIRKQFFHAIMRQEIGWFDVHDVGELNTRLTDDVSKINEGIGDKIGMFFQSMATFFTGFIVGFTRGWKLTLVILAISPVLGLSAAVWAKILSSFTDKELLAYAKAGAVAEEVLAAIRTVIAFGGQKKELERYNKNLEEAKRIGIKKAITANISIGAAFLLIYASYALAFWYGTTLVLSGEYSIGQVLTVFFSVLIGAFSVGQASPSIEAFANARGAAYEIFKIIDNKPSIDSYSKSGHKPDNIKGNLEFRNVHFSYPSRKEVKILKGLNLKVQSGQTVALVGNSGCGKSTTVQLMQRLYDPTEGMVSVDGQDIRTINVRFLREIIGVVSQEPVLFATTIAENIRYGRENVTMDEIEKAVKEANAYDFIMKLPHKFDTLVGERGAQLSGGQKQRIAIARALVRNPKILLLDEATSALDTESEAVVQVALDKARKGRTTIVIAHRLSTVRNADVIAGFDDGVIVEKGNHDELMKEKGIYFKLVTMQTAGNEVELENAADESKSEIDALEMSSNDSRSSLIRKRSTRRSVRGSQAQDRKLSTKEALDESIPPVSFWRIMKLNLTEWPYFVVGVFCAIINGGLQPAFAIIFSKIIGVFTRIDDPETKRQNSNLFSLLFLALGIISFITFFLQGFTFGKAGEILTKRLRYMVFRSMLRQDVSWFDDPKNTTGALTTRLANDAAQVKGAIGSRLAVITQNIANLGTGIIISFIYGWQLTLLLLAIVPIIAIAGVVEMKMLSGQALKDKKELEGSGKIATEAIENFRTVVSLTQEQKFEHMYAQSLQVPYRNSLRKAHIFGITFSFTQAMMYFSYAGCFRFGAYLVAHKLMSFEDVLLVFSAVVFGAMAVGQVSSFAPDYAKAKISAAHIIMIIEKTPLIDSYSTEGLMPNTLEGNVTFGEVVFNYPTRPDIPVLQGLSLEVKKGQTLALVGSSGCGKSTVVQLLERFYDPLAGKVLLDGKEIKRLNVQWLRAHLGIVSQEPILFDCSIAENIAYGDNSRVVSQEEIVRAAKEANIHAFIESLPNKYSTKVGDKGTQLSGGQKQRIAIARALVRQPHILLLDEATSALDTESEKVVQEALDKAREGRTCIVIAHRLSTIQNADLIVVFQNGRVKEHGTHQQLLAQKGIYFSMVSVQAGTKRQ
For series [5], the target named is human P-gp Q132R/Y953F (Homo sapiens, UniProt P08183, Q132R/Y953F). The experiment in a line: Inhibition of rh123 efflux, Q132R/Y953F mutant. In kind it is cell-based. Particulars: for fold higher IC50 value than the Q132R mutation: Q132R/Y953F mutant vs Q132R.
human P-gp Q132R/Y953F, sequence (P08183 whole entry Q132R/Y953F): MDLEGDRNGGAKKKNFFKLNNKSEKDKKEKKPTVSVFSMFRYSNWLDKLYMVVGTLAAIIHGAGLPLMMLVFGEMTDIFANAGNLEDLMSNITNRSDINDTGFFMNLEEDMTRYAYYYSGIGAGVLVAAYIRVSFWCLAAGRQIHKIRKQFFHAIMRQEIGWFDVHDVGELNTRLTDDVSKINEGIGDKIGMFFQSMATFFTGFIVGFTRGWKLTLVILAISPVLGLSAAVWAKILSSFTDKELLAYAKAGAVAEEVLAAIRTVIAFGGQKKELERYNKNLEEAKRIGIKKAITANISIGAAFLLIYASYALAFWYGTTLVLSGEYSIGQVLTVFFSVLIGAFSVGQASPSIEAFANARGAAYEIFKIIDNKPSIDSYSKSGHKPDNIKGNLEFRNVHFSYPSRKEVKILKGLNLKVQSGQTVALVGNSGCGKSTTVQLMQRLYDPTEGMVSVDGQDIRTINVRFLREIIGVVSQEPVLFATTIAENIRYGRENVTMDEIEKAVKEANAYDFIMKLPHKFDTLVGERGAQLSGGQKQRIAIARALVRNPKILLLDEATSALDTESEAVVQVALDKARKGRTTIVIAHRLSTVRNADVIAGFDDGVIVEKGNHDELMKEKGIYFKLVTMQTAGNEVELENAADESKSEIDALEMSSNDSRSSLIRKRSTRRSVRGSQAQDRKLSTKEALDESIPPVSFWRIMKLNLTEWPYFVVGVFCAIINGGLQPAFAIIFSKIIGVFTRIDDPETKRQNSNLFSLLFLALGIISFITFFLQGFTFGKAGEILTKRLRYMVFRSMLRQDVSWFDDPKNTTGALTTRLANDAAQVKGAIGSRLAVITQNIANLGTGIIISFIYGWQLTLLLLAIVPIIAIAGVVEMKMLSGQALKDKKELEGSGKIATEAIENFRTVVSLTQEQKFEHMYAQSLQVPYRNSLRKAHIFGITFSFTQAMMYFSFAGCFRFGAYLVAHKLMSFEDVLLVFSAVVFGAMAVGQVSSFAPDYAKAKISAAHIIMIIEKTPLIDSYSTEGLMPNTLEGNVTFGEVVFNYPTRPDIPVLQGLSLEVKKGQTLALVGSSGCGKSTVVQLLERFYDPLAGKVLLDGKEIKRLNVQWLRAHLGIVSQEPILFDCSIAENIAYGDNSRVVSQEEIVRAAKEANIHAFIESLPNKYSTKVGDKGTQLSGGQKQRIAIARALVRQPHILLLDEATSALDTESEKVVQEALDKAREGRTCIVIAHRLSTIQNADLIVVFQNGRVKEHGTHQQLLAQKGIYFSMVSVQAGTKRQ
Series [6] relates to human P-gp Q132R/Y950F/Y953F. The experiment in a line: Inhibition of rh123 efflux, Q132R/Y950F/Y953F triple mutant. In kind it is cell-based. Particulars: in the Q132R background.
A short description of series [7]: pKa and protonated fraction of propafenone analogs. In kind it is physicochemical. To be noted: at intracellular pH, estimated from pKa.
The conditions of series [8]: ref Ecker et al., 1999; cited from earlier work.
Series [9] concerns the target human P-gp Y950F/Y953F (Homo sapiens, UniProt P08183, Y950F/Y953F). The series is described as follows: Inhibition of rh123 efflux, Y950F/Y953F double mutant. In kind it is cell-based.
The target in series [10] is human P-gp Q132R/Y950F (Homo sapiens, UniProt P08183, Q132R/Y950F). The experiment in a line: Inhibition of rh123 efflux, Q132R/Y950F mutant. In kind it is cell-based.
For series [11], the target named is T1, human P-gp Q132R. The experiment in a line: Continuous monitoring of rh123 zero trans efflux, Q132R mutant. Particulars: mean ± S.D. In kind it is cell-based. The gist of the method: (§1)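 HEK293 cells, with endogenous P-gp knocked down by lentiviral shRNA and puromycin selection, were transiently transfected with hexa-His human P-gp mutants. Cells were loaded with 0.53 μM rh123 (final) in DMEM pH 7.8 for 30 min at 37°C, chilled and washed, then effluxed into 37°C DMEM pH 7.4. Flow cytometry ran 5 min at 37°C (488/534 nm). Exponential-fit k was normalized to MRK16 surface staining. n≥3.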

Series [12] has as its target human P-gp Q773R (Homo sapiens, UniProt P08183, Q773R). The series is described as follows: Continuous monitoring of rh123 zero trans efflux, Q773R mutant. In kind it is cell-based. Particulars: mean ± S.D. A digest of the protocol:
as §1

The target in series [13] is human P-gp Q773R/Y950F/Y953F (Homo sapiens, UniProt P08183, Q773R/Y950F/Y953F). The series is described as follows: Continuous monitoring of rh123 zero trans efflux, Q773R/Y950F/Y953F mutant. Particulars: expressed at the surface. In kind it is cell-based. The gist of the method:
as §1

Like-named read-outs stand apart in the source and are kept apart here.

human P-gp Y950F, sequence (P08183 whole entry Y950F): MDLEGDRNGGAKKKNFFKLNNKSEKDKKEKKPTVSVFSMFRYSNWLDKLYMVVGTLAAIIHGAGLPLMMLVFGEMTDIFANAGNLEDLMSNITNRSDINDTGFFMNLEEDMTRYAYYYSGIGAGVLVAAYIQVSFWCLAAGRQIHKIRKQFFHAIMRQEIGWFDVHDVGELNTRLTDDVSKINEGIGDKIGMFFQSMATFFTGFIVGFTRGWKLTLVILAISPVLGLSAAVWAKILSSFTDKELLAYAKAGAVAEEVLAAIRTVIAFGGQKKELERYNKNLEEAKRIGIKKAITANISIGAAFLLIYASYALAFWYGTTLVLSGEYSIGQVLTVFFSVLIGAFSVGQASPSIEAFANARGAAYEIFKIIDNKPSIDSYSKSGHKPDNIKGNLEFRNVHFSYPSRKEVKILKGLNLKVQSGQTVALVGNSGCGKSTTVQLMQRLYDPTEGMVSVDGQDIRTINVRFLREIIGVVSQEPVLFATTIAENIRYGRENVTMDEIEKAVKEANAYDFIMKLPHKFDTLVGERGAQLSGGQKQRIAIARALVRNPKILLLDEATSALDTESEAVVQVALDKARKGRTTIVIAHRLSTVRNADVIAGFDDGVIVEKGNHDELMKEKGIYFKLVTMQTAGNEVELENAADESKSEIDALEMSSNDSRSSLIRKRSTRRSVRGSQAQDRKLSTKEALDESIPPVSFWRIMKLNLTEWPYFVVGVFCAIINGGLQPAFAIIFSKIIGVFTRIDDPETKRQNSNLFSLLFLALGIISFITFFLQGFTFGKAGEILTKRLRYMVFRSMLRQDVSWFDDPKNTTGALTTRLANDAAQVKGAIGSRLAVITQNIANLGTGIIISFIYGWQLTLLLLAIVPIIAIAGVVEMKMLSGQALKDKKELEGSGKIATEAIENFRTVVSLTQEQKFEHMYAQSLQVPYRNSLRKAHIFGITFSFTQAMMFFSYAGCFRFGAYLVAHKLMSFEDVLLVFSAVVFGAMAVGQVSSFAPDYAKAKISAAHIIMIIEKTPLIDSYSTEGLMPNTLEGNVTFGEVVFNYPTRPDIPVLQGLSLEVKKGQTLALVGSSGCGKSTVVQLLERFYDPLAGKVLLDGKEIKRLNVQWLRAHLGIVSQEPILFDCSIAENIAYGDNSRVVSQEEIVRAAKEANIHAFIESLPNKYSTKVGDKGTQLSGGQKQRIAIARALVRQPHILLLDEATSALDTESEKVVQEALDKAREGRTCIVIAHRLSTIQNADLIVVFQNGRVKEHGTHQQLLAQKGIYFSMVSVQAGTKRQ
human P-gp Y953F, sequence (P08183 whole entry Y953F): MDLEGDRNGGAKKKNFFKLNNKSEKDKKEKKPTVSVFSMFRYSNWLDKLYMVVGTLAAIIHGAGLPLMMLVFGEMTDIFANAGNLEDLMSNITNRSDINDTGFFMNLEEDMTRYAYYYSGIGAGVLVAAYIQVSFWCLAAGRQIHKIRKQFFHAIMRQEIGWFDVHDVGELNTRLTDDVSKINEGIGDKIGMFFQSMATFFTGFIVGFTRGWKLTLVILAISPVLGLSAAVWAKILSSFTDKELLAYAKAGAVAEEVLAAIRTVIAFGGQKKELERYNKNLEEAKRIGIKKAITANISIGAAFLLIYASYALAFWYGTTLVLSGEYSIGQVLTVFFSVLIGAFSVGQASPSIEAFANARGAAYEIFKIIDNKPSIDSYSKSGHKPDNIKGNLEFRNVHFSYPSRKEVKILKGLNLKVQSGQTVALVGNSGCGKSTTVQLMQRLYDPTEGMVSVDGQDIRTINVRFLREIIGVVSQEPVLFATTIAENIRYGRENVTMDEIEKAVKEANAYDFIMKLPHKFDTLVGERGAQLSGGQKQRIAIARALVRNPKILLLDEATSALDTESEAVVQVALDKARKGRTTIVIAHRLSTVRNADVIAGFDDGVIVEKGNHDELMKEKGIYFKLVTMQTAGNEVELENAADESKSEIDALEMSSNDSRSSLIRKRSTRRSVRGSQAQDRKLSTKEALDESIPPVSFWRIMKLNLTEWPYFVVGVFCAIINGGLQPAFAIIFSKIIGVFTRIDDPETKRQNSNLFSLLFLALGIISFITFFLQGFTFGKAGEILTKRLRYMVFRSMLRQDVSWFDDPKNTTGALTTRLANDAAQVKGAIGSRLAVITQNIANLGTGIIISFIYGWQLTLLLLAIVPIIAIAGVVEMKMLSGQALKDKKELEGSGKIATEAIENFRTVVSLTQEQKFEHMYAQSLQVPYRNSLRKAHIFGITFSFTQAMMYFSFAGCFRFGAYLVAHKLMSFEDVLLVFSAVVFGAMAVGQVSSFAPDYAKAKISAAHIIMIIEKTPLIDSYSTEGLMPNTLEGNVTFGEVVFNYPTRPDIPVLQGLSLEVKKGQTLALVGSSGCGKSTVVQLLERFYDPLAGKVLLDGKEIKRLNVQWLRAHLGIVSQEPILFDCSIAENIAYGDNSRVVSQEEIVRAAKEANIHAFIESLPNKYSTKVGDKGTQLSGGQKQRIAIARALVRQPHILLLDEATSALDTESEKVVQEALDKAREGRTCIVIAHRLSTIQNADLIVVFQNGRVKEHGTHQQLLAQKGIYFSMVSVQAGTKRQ

In the case of `O=C(CCc1ccccc1)c1ccccc1OCC(O)CN1CCCCC1` (stereo not drawn) [GPV005], the IC50 in series [1] (read-out: IC50 for inhibition of rh123 efflux, wild-type P-gp, HEK293 cells, 37°C, mean ± S.D.) stood at 518 ± 141 nM; in [2] (read-out: IC50 for inhibition of rh123 efflux, Y950F mutant, HEK293 cells, mean ± S.D.) it was 1350 ± 229 nM; in series [3] (read-out: IC50 for inhibition of rh123 efflux, Y953F mutant, HEK293 cells, mean ± S.D.) it was 1210 ± 362 nM; in [4] (read-out: IC50 for inhibition of rh123 efflux, Q132R mutant, HEK293 cells, mean ± S.D.), 1410 ± 215 nM. For the same compound, the “fold difference in IC50 values for wild-type protein and the Q132R mutant” value in series [4] was “at least 3 fold”. In series [5], the “fold higher IC50 value than the Q132R mutation” value was 1.5 fold. In series [6], the “fold change in IC50” value turned out to be 2.3 fold. Also, in series [7], the “percentage of protonated (charged) species” value is on record as over 90%. The pKa in series [8] is listed as 8.4.
For the compound `O=C(CCc1ccccc1)c1ccccc1OCC(O)CN1CCN(c2ccc(F)cc2)CC1` (stereo not drawn) [GPV031, 1-(2-(3-(4-(4-fluorophenyl)piperazin-1-yl)-2-hydroxypropoxy)phenyl)-3-phenylpropan-1-one], the IC50 in series [1] came to 85 ± 22 nM; in series [2] it was 238 ± 84 nM; in series [3], 287 ± 109 nM; in series [9], 630 ± 87 nM; in series [4] it was 521 ± 183 nM. Also, the “fold difference in IC50 values for wild-type protein and the Q132R mutant” value in [4] is “at least 3 fold”. Moreover, the “fold higher IC50 value than the Q132R mutation” value in series [5] was found to be 2.1 fold. Also, the “fold change in IC50” value in series [6] stood at 2.7 fold. Besides, in [7], the “percentage of protonated (charged) species” value was 60–70%. For the same compound, the pKa in [8] is 7.3.
As for `CCCN(CC(O)COc1ccccc1C(=O)CCc1ccccc1)C(=O)c1ccccc1` (stereo not drawn) [GPV366, N-(2-hydroxy-3-(2-(3-phenylpropanoyl)phenoxy)propyl)-N-propylbenzamide], the IC50 stood at 2240 ± 391 nM in series [1]; 2980 ± 79 nM in [2]; 15900 nM in series [3]; 17800 nM in series [9]; 1070 ± 282 nM in [4]; 966 ± 259 nM in series [10]. In addition, the IC50 in series [5] stood at 3260 ± 965 nM. Besides, the “fold change in IC50 relative to wild-type” value in series [3] (Y953F mutant vs wild-type) is 7.1 fold; in series [9] (Y950F/Y953F mutant vs wild-type), 8 fold. Further, in [5], the “fold higher IC50 value than the Q132R mutation” value amounted to 3.0 fold. For the same compound, the “fold change in IC50” value in series [6] came out at 4.9 fold.
Regarding `COC(=O)c1ccccc1-c1c2ccc(=N)cc-2oc2cc(N)ccc12` [rh123, rhodamine123], the “rh123 efflux (fractional transport rate)” value in [11] is 75% ± 11%; in series [12], 37% ± 8%. Further, in series [13], the rh123 efflux result is listed as “no rh123 efflux was detectable”.

What is called IC50 is the concentration that gives 50% inhibition. As usually defined, the pKa is the negative logarithm of the acid dissociation constant.

The record behind these values is publication PMC4503343 (Molecular pharmacology, 2013).
